Where a SMILES comes first, the peptide text is derived from it. The star is where a group is joined. Cbz = O=C(OCc1ccccc1)*
Molecular target: Her3 (Homo sapiens, UniProt P21860)
Assay: Western blot of Her3 level in PC9 GR4 cells
Format: cell-based
Conditions: combination with TX2-121-1 (0.5 μM), 116-9e 1.0 μM, 17-AAG 0.1 μM
Summary of the method: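 Serum-starved PC9 GR4 cells were treated with test compounds, then stimulated for 30 min with 100 ng/ml NRG. Cells were lysed in Tris/NaCl/EDTA/1% NP-40 buffer with phosphatase and protease inhibitors, and protein was normalised by BCA. Lysates were resolved on 4–12% SDS-PAGE and PVDF blots were probed for p-Her3, Her3, p-Akt (Ser473), Akt, p-Erk1/2 (Thr202/Tyr204) and Erk1/2.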

Her3, sequence (P21860 20-1342): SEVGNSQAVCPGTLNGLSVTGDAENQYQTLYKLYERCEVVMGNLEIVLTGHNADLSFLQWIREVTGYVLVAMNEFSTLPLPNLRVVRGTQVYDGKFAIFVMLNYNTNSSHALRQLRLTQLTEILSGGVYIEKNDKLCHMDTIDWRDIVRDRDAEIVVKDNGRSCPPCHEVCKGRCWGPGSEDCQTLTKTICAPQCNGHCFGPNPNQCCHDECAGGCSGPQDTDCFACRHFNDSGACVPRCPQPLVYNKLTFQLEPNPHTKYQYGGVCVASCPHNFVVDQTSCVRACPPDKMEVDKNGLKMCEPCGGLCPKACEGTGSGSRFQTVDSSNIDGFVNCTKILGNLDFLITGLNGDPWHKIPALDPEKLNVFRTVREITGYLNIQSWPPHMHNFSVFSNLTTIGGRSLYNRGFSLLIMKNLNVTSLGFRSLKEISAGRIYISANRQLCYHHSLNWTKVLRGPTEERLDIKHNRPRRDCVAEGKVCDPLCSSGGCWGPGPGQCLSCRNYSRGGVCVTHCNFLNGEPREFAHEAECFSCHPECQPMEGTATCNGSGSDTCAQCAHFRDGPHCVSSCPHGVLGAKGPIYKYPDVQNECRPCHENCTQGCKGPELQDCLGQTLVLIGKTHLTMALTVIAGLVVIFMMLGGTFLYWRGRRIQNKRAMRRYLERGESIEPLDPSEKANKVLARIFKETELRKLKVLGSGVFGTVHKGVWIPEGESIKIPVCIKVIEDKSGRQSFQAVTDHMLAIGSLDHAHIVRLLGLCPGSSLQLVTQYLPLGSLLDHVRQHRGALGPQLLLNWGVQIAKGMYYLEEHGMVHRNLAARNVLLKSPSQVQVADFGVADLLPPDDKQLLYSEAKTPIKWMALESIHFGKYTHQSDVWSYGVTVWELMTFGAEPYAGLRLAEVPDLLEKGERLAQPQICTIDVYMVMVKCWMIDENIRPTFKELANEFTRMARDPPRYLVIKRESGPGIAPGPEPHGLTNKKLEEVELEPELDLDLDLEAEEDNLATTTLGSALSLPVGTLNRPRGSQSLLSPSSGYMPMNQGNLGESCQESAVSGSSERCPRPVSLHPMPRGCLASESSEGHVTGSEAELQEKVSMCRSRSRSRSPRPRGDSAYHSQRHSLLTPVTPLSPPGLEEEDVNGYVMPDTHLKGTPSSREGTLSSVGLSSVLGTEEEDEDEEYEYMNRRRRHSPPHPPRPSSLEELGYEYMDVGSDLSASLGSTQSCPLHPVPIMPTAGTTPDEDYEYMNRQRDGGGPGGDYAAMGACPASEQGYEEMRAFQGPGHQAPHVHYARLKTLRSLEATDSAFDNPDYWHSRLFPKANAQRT

Row | effect on TX2-121-1 induced Her3 degradation | Structure (SMILES)
1 | enhanced degradation of Her3 | CC1=C(C(=O)OCc2ccccc2)C(c2ccc(-c3ccccc3)cc2)NC(=O)N1CCCCCC(=O)O (stereo not drawn) [116-9e, 4-[1,1′-biphenyl]-4-yl-3,4-dihydro-6-methyl-2-oxo-5-[(phenylmethoxy)carbonyl]-1(2H)-pyrimidinehexanoic acid]
2 | diminished | CC(C)C[C@@H](C=O)NC(=O)[C@H](CC(C)C)NC(=O)[C@H](CC(C)C)NC(=O)OCc1ccccc1 [MG132] (Cbz-Leu-Leu-Leu-aldehyde)
3 | enhanced degradation of Her3 | C=CCNC1=C2C[C@@H](C)C[C@H](OC)[C@H](O)[C@@H](C)/C=C(\C)[C@H](OC(N)=O)[C@@H](OC)/C=C\C=C(/C)C(=O)NC(=CC1=O)C2=O [17-AAG, 17-N-allylamino-17-demethoxygeldanamycin]
